Active and inactive are the calls of the source. The calls are words filed in the database; no cut-off is given here.
How the values were obtained:
[1] = test system: Influenza A virus (A/Puerto Rico/8/1934(H1N1)); assay: Inhibition of Influenza A virus (A/Puerto Rico/8/34(H1N1)) neuraminidase using MUNANA as substrate preincubated for 30 mins followed by substrate addition measured after 30 mins by fluorescence assay relative to control
Method in brief: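 Inactivated PR8 virus supernatant mixed with compound (10 μM) in 33 mM MES […], 4 mM CaCl2 for 30 min at 37 °C. MUNANA (20 μM) was added for 30 min at 37 °C and the reaction stopped with glycine/ethanol pH 10.7. Fluorescence read at ex 360 / em 440 nm; zanamivir 10 μM as reference; n = 3.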

NCI-H1299 = assay: Cytotoxicity against human H1299 cells at 20 uM after 48 hrs by resazurin based fluorescence method; assay type: cell-based; settings: nci-h1299, 48 h
Method in brief: (§1)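 Confluent MDCK, A549 or H1299 cells exposed in triplicate to compound for 48 h at 37 °C (A549/H1299 at 20 μM). Resazurin added to 0.2 mg/mL final for 16 h. Fluorescence read at ex 544 / em 595 nm; viability as % of untreated.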

A549 = assay: Cytotoxicity against human A549 cells at 20 uM after 48 hrs by resazurin based fluorescence method; assay type: cell-based; settings: a549, 48 h; method in brief: as §1
[2] = Drug uptake in human A549 cell nucleus at 20 uM after 4 hrs by DAPI staining based confocal microscopic analysis; assay type: ADME; settings: a549, 4 h
Method in brief: (§2)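 A549 cells incubated with 20 μM compound 4 h at 37 °C, then fixed and DAPI-stained. Compound intrinsic fluorescence located by confocal microscopy.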

Influenza A virus [3] = assay: Antiviral activity against Influenza A virus (A/swine/Minnesota/02719/2009(H3N2)) infected in MDCK cells assessed as virus yeild reduction preincubated with virus at 37 degC for 1 hr followed by viral infection for 1 hr measured after 3 days by crystal violet staining based plaque assay; assay type: functional, cell-based
Method in brief: (§3)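 Plaque reduction: about 50–100 PFU/well of PR8, Cal09 or Minnesota preincubated with compound (0–10 μM) 1 h at 37 °C. Mixture then adsorbed to MDCK monolayers 1 h at 4 °C. Overlay was DMEM with 1.5% agarose, DEAE-dextran and 1 μg/mL TPCK-trypsin for 3 days at 37 °C. Glutaraldehyde fix, crystal violet stain, plaque count; IC50 derived; n = 4.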

Influenza A virus [4] = assay: Antiviral activity against Influenza A virus (A/Puerto Rico/8/34(H1N1)) infected in A549 cells assessed as reduction in localization of viral NP protein in nucleus at 10 uM preincubated with virus at 37 degC for 1 hr followed by viral adsorption at 4 degC for 1 hr and subsequent infection in A549 cells measured at 2 to 4 hrs post infection by FITC-staining based immunofluorescence microscopic method; assay type: functional, cell-based; settings: A/Puerto Rico/8/1934(H1N1)
Method in brief: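 PR8 (MOI 1.0) pretreated with 10 μM compound 1 h at 37 °C, adsorbed 1 h at 4 °C, then A549 cells were kept in infecting medium with 10 μM compound. Fixed with 4% paraformaldehyde at 2 or 4 h p.i., permeabilised with Triton X-100 and blocked. Anti-NP plus FITC secondary, confocal imaging; nuclear NP intensity per unit area quantified (n = 30 images).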

Influenza A virus [5] = assay: Antiviral activity against Influenza A virus (A/Puerto Rico/8/34(H1N1)) infected in MDCK cells assessed as reduction in virus titer at 10 uM preincubated with virus for 1 hr followed by viral infection measured after 24 hrs by crystal violet staining based plaque assay; assay type: functional, cell-based; settings: A/Puerto Rico/8/1934(H1N1)
Method in brief: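 PR8 (MOI 1.0) preincubated with compound (2.5–10 μM) 1 h at 37 °C, then used to infect MDCK cells. After adsorption, medium with the same compound concentration was added. At 24 h p.i. supernatant virus titer was measured by plaque assay; n = 3.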

[6] = Cytotoxicity against MDCK cells after 48 hrs by resazurin based fluorescence method; assay type: cell-based, Canis lupus familiaris; settings: dog; method in brief: as §1
Influenza A virus [7] = assay: Antiviral activity against Influenza A virus (A/Puerto Rico/8/34(H1N1)) infected in MDCK cells assessed as reduction in viral HA titer by measuring reduction in chicken RBC […] after 24 hrs by hemagglutination test; assay type: functional, cell-based; settings: A/Puerto Rico/8/1934(H1N1)
Method in brief: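 MDCK cells infected at MOI 3.0 (single-cycle) with PR8, Cal09 or swine H3N2 Minnesota, then treated with compound for 24 h. Supernatant HA titers were read by 2-fold serial dilution with an equal volume of 1% chicken RBCs, 60 min at 4 °C. Expressed as percent of untreated-cell HA titer; IC50 derived; n = 4.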

Influenza A virus [8] = assay: Antiviral activity against Influenza A virus (A/Puerto Rico/8/34(H1N1)) infected in MDCK cells assessed as virus yeild reduction preincubated with virus at 37 degreeC for 1 hr followed by viral infection for 1 hr measured after 3 days by crystal violet staining based plaque assay; assay type: functional, cell-based; settings: A/Puerto Rico/8/1934(H1N1); method in brief: as §3
[9] = test system: Influenza A virus (A/California/04/2009(H1N1)); assay: Antiviral activity against Influenza A virus (A/California/04/2009(H1N1)) infected in MDCK cells assessed as virus yeild reduction preincubated with virus at 37 degC for 1 hr followed by viral infection for 1 hr measured after 3 days by crystal violet staining based plaque assay; assay type: functional, cell-based; method in brief: as §3
Influenza A virus [10] = assay: Antiviral activity against Influenza A virus (A/Puerto Rico/8/34(H1N1)) infected in Kunming mouse assessed as pulmonary viral titer reduction at 10 mg/kg/day, po qd for 4 days measured on day 4 post last dose by crystal violet staining based plaque assay; assay type: functional, organism-based; settings: A/Puerto Rico/8/1934(H1N1)
Method in brief: (§4)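 Female 4-week-old Kunming mice infected intranasally with PR8 (4 HAU/mouse). Oral gavage once daily began 2 h post-inoculation; placebo control. Mice euthanised on day 4; lungs homogenised in PBS and titrated by plaque assay on cell monolayers (agarose overlay, 3 days, crystal violet).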

Influenza A virus [11] = assay: Antiviral activity against Influenza A virus (A/Puerto Rico/8/34(H1N1)) infected in Kunming mouse assessed as intact columnar epithelium in bronchiole without inflammatory cell infiltration at 10 mg/kg/day, po qd for 4 days by hematoxylin and eosin staining based assay; assay type: functional, organism-based; settings: A/Puerto Rico/8/1934(H1N1)
[12] = Drug uptake in human A549 cells at 20 uM after 4 hrs by DAPI staining based confocal microscopic analysis; assay type: ADME, cell-based; settings: a549, 4 h; method in brief: as §2
[13] = Drug uptake in human A549 cell cytoplasm at 20 uM after 4 hrs by DAPI staining based confocal microscopic analysis; assay type: ADME; settings: a549, 4 h; method in brief: as §2
[14] = Drug uptake in human A549 cell membranes at 20 uM after 4 hrs by DAPI staining based confocal microscopic analysis; assay type: ADME; settings: a549, 4 h; method in brief: as §2
[15] = Selectivity index, ratio of CC50 for MDCK cells to IC50 for Influenza A virus (A/Puerto Rico/8/34(H1N1)) infected in MDCK cells assessed as reduction in virus-induced cytopathic effect; assay type: toxicity, cell-based; settings: dog, read-out: Ratio CC50/IC50
Influenza A virus [16] = assay: Antiviral activity against Influenza A virus (A/Puerto Rico/8/34(H1N1)) infected in Kunming mouse assessed as viral titer reduction in lungs at 20 mg/kg/day, po qd for 4 days measured on day 4 post last dose by crystal violet staining based plaque assay; assay type: functional, organism-based; settings: A/Puerto Rico/8/1934(H1N1); method in brief: as §4
Influenza A virus [17] = assay: Antiviral activity against Influenza A virus (A/Puerto Rico/8/34(H1N1)) infected in Kunming mouse assessed as survival rate at 20 mg/kg/day, po qd for 7 days measured on day 14 post infection (reference value: 30%); assay type: functional; settings: A/Puerto Rico/8/1934(H1N1)
Influenza A virus [18] = assay: Antiviral activity against Influenza A virus (A/Puerto Rico/8/34(H1N1)) infected in Kunming mouse assessed as intact columnar epithelium in bronchiole without inflammatory cell infiltration at 20 mg/kg/day, po qd for 4 days by hematoxylin and eosin staining based assay; assay type: functional, organism-based; settings: A/Puerto Rico/8/1934(H1N1)
[19] = Selectivity index, ratio of CC50 for MDCK cells to IC50 for Influenza A virus (A/Puerto Rico/8/34(H1N1)) infected in MDCK cells by plaque assay; assay type: toxicity, cell-based; settings: dog, read-out: Ratio CC50/IC50
Influenza A virus [20] = assay: Antiviral activity against Influenza A virus (A/Puerto Rico/8/34(H1N1)) infected in MDCK cells assessed as reduction in virus-induced cytopathic effect after 48 hrs by crystal violet staining based assay; assay type: functional, cell-based; settings: A/Puerto Rico/8/1934(H1N1)
Method in brief: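 MDCK cells infected with PR8 at MOI 0.1; compounds added in triplicate after inoculum removal. After 48 h cells were fixed with 4% formaldehyde and stained with 0.1% crystal violet. Dye was methanol-solubilised and read at 570 nm; IC50 was the concentration halving CPE.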

Q: For `CC(=O)N[C@H]1[C@H]([C@H](O)[C@H](O)CO)OC(C(=O)O)=C[C@@H]1NC(=N)N`, which inhibition [1] is on record?
A: > 85%

Q: What does the source list for `O=C(Nc1cccc(Nc2c3ccccc3nc3c2[nH]c2ccccc23)c1)c1ccc(B(O)O)cc1`?
A: Activity (NCI-H1299): Non-Toxic; Activity (A549): Non-Toxic

Q: Which Activity (NCI-H1299) does the source give for `O=C(Nc1ccccc1Nc1c2ccccc2nc2c1[nH]c1ccccc12)c1ccc(B(O)O)cc1` here?
A: Non-Toxic

Q: And the Drug uptake [2]?
A: Not Active

Q: What about the Activity (Influenza A virus [3]) of the same compound?
A: Active

Q: And the Activity (A549)?
A: Non-Toxic

Q: And the Activity (Influenza A virus [4])?
A: Active

Q: What about the Activity (Influenza A virus [5]) of the same compound?
A: Active

Q: And the CC50 at 48 h [6]?
A: 78.6 µM

Q: And the Activity (Influenza A virus [7])?
A: Active

Q: What about the Activity (Influenza A virus [8]) of the same compound?
A: Active

Q: What about the Activity [9] of the same compound?
A: Active

Q: What about the inhibition [1] of the same compound?
A: 56%

Q: And the Activity (Influenza A virus [10])?
A: Active

Q: And the Activity (Influenza A virus [11])?
A: Active

Q: And the Drug uptake [12]?
A: Active

Q: And the Drug uptake [13]?
A: Active

Q: And the Drug uptake [14]?
A: Active

Q: What does the source list for `O=C(Nc1ccc(Nc2c3ccccc3nc3c2[nH]c2ccccc23)cc1)c1ccc(B(O)O)cc1`?
A: Activity (NCI-H1299): Non-Toxic; Activity (A549): Non-Toxic

Q: With `CCOC(=O)C1=C[C@@H](OC(CC)CC)[C@H](NC(C)=O)[C@@H](N)C1` [OSELTAMIVIR] as the compound, how does the selectivity ratio [15] read?
A: 36.2

Q: And the Activity (Influenza A virus [5])?
A: Active

Q: What about the Activity (Influenza A virus [7]) of the same compound?
A: Active

Q: What about the Activity (Influenza A virus [16]) of the same compound?
A: Active

Q: And the survival at 20 mg/kg/day (Influenza A virus [17])?
A: 80%

Q: What about the Activity (Influenza A virus [18]) of the same compound?
A: Active

Q: What does the source list for `O=C(Nc1cccc(Nc2c3ccccc3nc3c2[nH]c2ccccc23)c1)c1cccc(B(O)O)c1`?
A: Activity (NCI-H1299): Non-Toxic; Activity (A549): Non-Toxic

Q: For `Nc1ccccc1Nc1c2ccccc2nc2c1[nH]c1ccccc12`, which Activity (NCI-H1299) is on record?
A: Non-Toxic

Q: And the selectivity ratio [15]?
A: 0.8

Q: What about the Drug uptake [2] of the same compound?
A: Active

Q: What about the Activity (Influenza A virus [3]) of the same compound?
A: Active

Q: And the Activity (A549)?
A: Non-Toxic

Q: And the Activity (Influenza A virus [4])?
A: Active

Q: And the IC50 (Influenza A virus [5])?
A: 25.5 µM

Q: And the CC50 at 48 h [6]?
A: 37.9 µM

Q: What about the Activity (Influenza A virus [7]) of the same compound?
A: Active

Q: And the Activity (Influenza A virus [8])?
A: Active

Q: And the Activity [9]?
A: Active

Q: And the inhibition [1]?
A: inactive

Q: And the Activity (Influenza A virus [10])?
A: inactive

Q: And the Activity (Influenza A virus [11])?
A: Active

Q: What about the Drug uptake [12] of the same compound?
A: Active

Q: And the selectivity ratio [19]?
A: 1.5

Q: What about the IC50 (Influenza A virus [20]) of the same compound?
A: 47.4 µM

Q: For `Nc1ccc(Nc2c3ccccc3nc3c2[nH]c2ccccc23)cc1`, which Activity (NCI-H1299) is on record?
A: Non-Toxic

Q: And the Activity (A549)?
A: Non-Toxic

Q: Which results are given for `O=C(Nc1ccc(Nc2c3ccccc3nc3c2[nH]c2ccccc23)cc1)c1cccc(B(O)O)c1`?
A: Activity (NCI-H1299): Non-Toxic; Activity (A549): Non-Toxic

Q: For `Nc1cccc(Nc2c3ccccc3nc3c2[nH]c2ccccc23)c1`, which Activity (NCI-H1299) is on record?
A: Non-Toxic

Q: What about the Activity (A549) of the same compound?
A: Non-Toxic

— ChEMBL document CHEMBL4043073, “Boronic Acid Modifications Enhance the Anti-Influenza A Virus Activities of Novel Quindoline Derivatives” (J Med Chem, 2017)
